The values that follow come from ChEMBL document CHEMBL3046721, “3-(Arylthiomethyl)isoxazole-4,5-dicarboxamides: chemoselective nucleophilic chemistry and insecticidal activity” (2009).

For assay [1], the system named is Spodoptera exigua. Briefly: Insecticidal activity against second-instar larval stage of Spodoptera exigua fed with artificial diet containing compound assessed as mortality after 5 days by diet-based secondary assay. The class given is functional. Put shortly:
(§1)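 Follow-up for primary-screen hits (>67% mortality): 128-well diet trays, 1 mL diet containing selected dosages, second-instar larvae. Wells covered with clear plastic, eight wells per treatment, percent mortality averaged over eight wells at 5 days. Approximate LC50 estimated by probit analysis.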

The subject of assay [2] is Spodoptera exigua. Kind of assay: Insecticidal activity against second-instar larval stage of Spodoptera exigua fed with artificial diet containing compound assessed as mortality at 50 ug/cm2 after 5 days by diet-based secondary assay. As to conditions: 120 h. The class given is functional. The method in brief:
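Second-instar larvae on 128-well trays with 1 mL diet dosed at 50 μg/cm2, eight wells per treatment under clear plastic. Percent mortality averaged over the eight wells, scored 5 days after assay start; tested only on primary-screen hits (>67% mortality).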

Assay [3] deals with Spodoptera exigua. Briefly: Insecticidal activity against larvae of Spodoptera exigua fed with artificial diet containing compound assessed as mortality after 6 days by high-throughput screening assay. The class given is functional. More on the design: concentration or dose not given beside the values. Put shortly:
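Artificial diet (100 μl/well, 96-well) pretreated with 12 μg compound in 30 μl DMSO-acetone-water (2:1:7), dried several hours, then seeded with eggs. Plates covered, kept in dark at 29°C, mortality recorded 6 days post-treatment. Six replicates per treatment.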

The next assay has as its system Helicoverpa zea. Kind of assay: Insecticidal activity against second-instar larval stage of Helicoverpa zea (corn earworm) fed with artificial diet containing compound assessed as mortality after 5 days by diet-based secondary assay. The class given is functional, organism-based. Put shortly:
as §1

A further assay relates to Aedes aegypti. Briefly: Insecticidal activity against larvae of Aedes aegypti assessed as mortality after 3 days by high-throughput screening assay. The class given is functional, organism-based. Put shortly:
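One-day-old larvae placed in 96-well plates pre-treated with 6 μg/well, applied in 15 μl DMSO-acetone-water (1:1:8) and dried. Plates lidded, held at room temperature, mortality graded 3 days post-treatment. Six replicates per treatment.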

Calls of active or inactive are those of the source.

Take `CCCCNC(=O)c1onc(CS(=O)(=O)c2ccccc2)c1C(=O)NCCCC`: in the assay on Spodoptera exigua [1], the LC50 is reported as 30 microg/cm2. The mortality at 50 µg/cm2 in the assay with Spodoptera exigua [2] is 75%. The mortality with Spodoptera exigua [3] was determined as 100%. The mortality result in the assay with Helicoverpa zea and with Aedes aegypti was “inactive” each time.

`CC[C@H]1CCC[C@H](O[C@H]2CC[C@H](N(C)C)[C@@H](C)O2)[C@@H](C)C(=O)C2=C[C@@H]3[C@@H](C=C(C)[C@@H]4C[C@@H](O[C@@H]5O[C@@H](C)[C@H](OC)[C@@H](OC)[C@H]5OC)C[C@@H]34)[C@@H]2CC(=O)O1.CC[C@H]1CCC[C@H](O[C@H]2CC[C@H](N(C)C)[C@@H](C)O2)[C@@H](C)C(=O)C2=C[C@@H]3[C@@H](C=C[C@@H]4C[C@@H](O[C@@H]5O[C@@H](C)[C@H](OC)[C@@H](OC)[C@H]5OC)C[C@@H]34)[C@@H]2CC(=O)O1`: in the assay with Spodoptera exigua [1], the LC50 came out at 0.06 microg/cm2.

Regarding `COCCNC(=O)c1onc(CSc2ccc(Cl)cc2)c1C(=O)NCCOC`, in the assay on Spodoptera exigua [2], the mortality at 50 µg/cm2 stood at 0%. In the assay with Spodoptera exigua [3], the mortality came to 83%. Moreover, the mortality entry in the assay on Helicoverpa zea and in the assay on Aedes aegypti was “inactive” in each case.

On to `C=CCNC(=O)c1onc(CS(=O)(=O)c2ccc(Cl)cc2)c1C(=O)NCC=C`, for which the mortality at 50 µg/cm2 with Spodoptera exigua [2] worked out at 0%. Also, the mortality in the assay with Spodoptera exigua [3] came out at 100%. Besides, the mortality result with Helicoverpa zea and in the assay on Aedes aegypti was “inactive” throughout.

With `CCCNC(=O)c1c(CSc2ccccc2)noc1C(=O)NCc1ccccc1`, the mortality at 50 µg/cm2 in the assay on Spodoptera exigua [2] was 38%. Further, the mortality with Spodoptera exigua [3] is on record as 83%. Further, the mortality result in the assay with Helicoverpa zea and in the assay with Aedes aegypti was “inactive” throughout.

`C=CCNC(=O)c1onc(CS(=O)(=O)c2ccccc2)c1C(=O)NCC=C`: in the assay on Spodoptera exigua [2], the mortality at 50 µg/cm2 is 0%. In addition, in the assay on Spodoptera exigua [3], the mortality came out at 100%. The mortality entry in the assay on Helicoverpa zea and in the assay with Aedes aegypti was “inactive” throughout.

Turning to `CC(C)NC(=O)c1c(CSc2ccc(Cl)cc2)noc1C(=O)NCc1ccccc1`, the mortality at 50 µg/cm2 in the assay with Spodoptera exigua [2] was 0%. Also, the mortality with Spodoptera exigua [3] came to 100%. The mortality result with Helicoverpa zea and in the assay with Aedes aegypti was “inactive” in each case.

In the case of `CCCNC(=O)c1onc(CS(=O)(=O)c2ccccc2)c1C(=O)NCCC`, the mortality at 50 µg/cm2 in the assay with Spodoptera exigua [2] was determined as 0%. Further, the mortality in the assay on Spodoptera exigua [3] was 100%. For the same compound, the mortality entry in the assay on Helicoverpa zea and in the assay on Aedes aegypti was “inactive” each time.

On to `CCCNC(=O)c1c(CSc2ccc(Cl)cc2)noc1C(=O)NCc1ccccc1`, for which the mortality at 50 µg/cm2 in the assay with Spodoptera exigua [2] amounted to 0%. In the assay on Spodoptera exigua [3], the mortality stood at 100%. Besides, the mortality result in the assay with Helicoverpa zea and in the assay with Aedes aegypti was “inactive” in each case.

Turning to `CCCCNC(=O)c1c(CS(=O)(=O)c2ccc(Cl)cc2)noc1C(=O)NCc1ccccc1`, the mortality at 50 µg/cm2 in the assay on Spodoptera exigua [2] was found to be 0%. Further, the mortality in the assay with Spodoptera exigua [3] was 83%. The mortality result in the assay on Helicoverpa zea and in the assay with Aedes aegypti was “inactive” throughout.

Turning to `COCCNC(=O)c1onc(CS(=O)(=O)c2ccc(Cl)cc2)c1C(=O)NCCOC`, the mortality at 50 µg/cm2 in the assay with Spodoptera exigua [2] was 0%. In the assay on Spodoptera exigua [3], the mortality was determined as 100%. Also, the mortality entry with Helicoverpa zea and in the assay with Aedes aegypti was “inactive” throughout.

Regarding `CC(C)CCNC(=O)c1onc(CSc2ccc(Cl)cc2)c1C(=O)NCCC(C)C`, the mortality at 50 µg/cm2 in the assay with Spodoptera exigua [2] was 0%. Besides, in the assay with Spodoptera exigua [3], the mortality stood at 100%. Besides, the mortality result in the assay on Helicoverpa zea and in the assay on Aedes aegypti was “inactive” each time.

`CCCCNC(=O)c1c(CSc2ccccc2)noc1C(=O)NCc1ccccc1`: the mortality at 50 µg/cm2 with Spodoptera exigua [2] was found to be 0%. For the same compound, the mortality in the assay with Spodoptera exigua [3] is on record as 100%. The mortality result in the assay on Helicoverpa zea and in the assay on Aedes aegypti was “inactive” in each case.

As to `CC(C)NC(=O)c1onc(CS(=O)(=O)c2ccc(Cl)cc2)c1C(=O)NC(C)C`, the mortality at 50 µg/cm2 in the assay on Spodoptera exigua [2] was found to be 0%. Moreover, the mortality in the assay on Spodoptera exigua [3] is reported as 97%. The mortality result with Helicoverpa zea and with Aedes aegypti was “inactive” in each case.

Regarding `COCCNC(=O)c1onc(CS(=O)(=O)c2ccccc2)c1C(=O)NCCOC`, the LC50 in the assay with Spodoptera exigua [1] was 19 microg/cm2. Besides, in the assay on Spodoptera exigua [2], the mortality at 50 µg/cm2 was 75%. The mortality in the assay with Spodoptera exigua [3] is 83%. Further, the mortality result with Helicoverpa zea and in the assay with Aedes aegypti was “inactive” each time.

On to `CCCCNC(=O)c1onc(CS(=O)(=O)c2ccc(Cl)cc2)c1C(=O)NCCCC`, for which, in the assay with Spodoptera exigua [2], the mortality at 50 µg/cm2 was 0%. Besides, the mortality in the assay with Spodoptera exigua [3] was 100%. Also, the mortality entry in the assay on Helicoverpa zea and in the assay with Aedes aegypti was “inactive” throughout.

As for `CCCCNC(=O)c1c(CSc2ccc(Cl)cc2)noc1C(=O)NCc1ccccc1`, the mortality at 50 µg/cm2 in the assay on Spodoptera exigua [2] came out at 0%. Besides, in the assay on Spodoptera exigua [3], the mortality turned out to be 83%. Besides, the mortality entry in the assay with Helicoverpa zea and in the assay on Aedes aegypti was “inactive” throughout.

Regarding `CCCNC(=O)c1c(CS(=O)(=O)c2ccccc2)noc1C(=O)NCc1ccccc1`, in the assay on Spodoptera exigua [2], the mortality at 50 µg/cm2 worked out at 0%. Moreover, in the assay on Spodoptera exigua [3], the mortality was 100%. Also, the mortality result in the assay on Helicoverpa zea and in the assay on Aedes aegypti was “inactive” each time.

Consider `C=CCNC(=O)c1c(CS(=O)(=O)c2ccc(Cl)cc2)noc1C(=O)NCc1ccccc1`, for which the mortality at 50 µg/cm2 with Spodoptera exigua [2] came to 38%. The mortality in the assay with Spodoptera exigua [3] was determined as 100%. The mortality entry in the assay on Helicoverpa zea and in the assay with Aedes aegypti was “inactive” throughout.

In the case of `C=CCNC(=O)c1c(CSc2ccc(Cl)cc2)noc1C(=O)NCc1ccccc1`, the mortality at 50 µg/cm2 with Spodoptera exigua [2] is 0%. The mortality with Spodoptera exigua [3] worked out at 83%. The mortality entry in the assay on Helicoverpa zea and with Aedes aegypti was “inactive” throughout.

Regarding `C=CCNC(=O)c1c(CS(=O)(=O)c2ccccc2)noc1C(=O)NCc1ccccc1`, the mortality at 50 µg/cm2 in the assay on Spodoptera exigua [2] turned out to be 0%. For the same compound, the mortality in the assay on Spodoptera exigua [3] is on record as 100%. In addition, the mortality result in the assay on Helicoverpa zea and in the assay with Aedes aegypti was “inactive” in each case.

As to `CCCNC(=O)c1onc(CS(=O)(=O)c2ccc(Cl)cc2)c1C(=O)NCCC`, in the assay on Spodoptera exigua [2], the mortality at 50 µg/cm2 was 0%. Also, in the assay with Spodoptera exigua [3], the mortality is reported as 83%. Besides, the mortality result in the assay on Helicoverpa zea and in the assay on Aedes aegypti was “inactive” throughout.

For the compound `CC(C)CCNC(=O)c1onc(CSc2ccc(F)cc2)c1C(=O)NCCC(C)C`, in the assay with Spodoptera exigua [2], the mortality at 50 µg/cm2 was 38%. The mortality in the assay on Spodoptera exigua [3] is recorded as 100%. Moreover, the mortality result in the assay on Helicoverpa zea and with Aedes aegypti was “inactive” throughout.

In the case of `CC(C)NC(=O)c1onc(CS(=O)(=O)c2ccccc2)c1C(=O)NC(C)C`, in the assay with Spodoptera exigua [2], the mortality at 50 µg/cm2 stood at 0%. Also, the mortality in the assay on Spodoptera exigua [3] is 100%. Further, the mortality result in the assay with Helicoverpa zea and in the assay on Aedes aegypti was “inactive” in each case.
